Measurements gathered from unrelated publications.
Compare with care: the assays were run in different laboratories.
Target: Calcium/calmodulin-dependent protein kinase type II subunit delta (CAMK2D, Homo sapiens, UniProt Q13557)

| Structure (SMILES) | read-out | action | method | concentration | endpoint | value |
| --- | --- | --- | --- | --- | --- | --- |
| Cc1nn(C)cc1-c1nc2c(N3CCN(Cc4ccc(Cl)cc4)CC3)c(Cl)cnc2[nH]1 | binding |  | competition with immobilised ligand | 1 µM | remaining binding | 94% |
| Cn1cc(-c2cc(F)cc(N3CCn4c(cc5c4CCCC5)C3=O)c2CO)cc(Nc2ccc(N3CCN(C4COC4)CC3)cn2)c1=O | enzyme activity | inhibitor |  | 0.1 µM | inhibition | 11% |
| Nc1ncc(-c2nc(N3CCOCC3)nc(N3CCOCC3)n2)c(C(F)F)n1 | binding |  | competition with immobilised ligand | 10 µM | remaining binding | 66% |
| Cn1cncc1[C@@](O)(COc1ccc(C#N)cc1-c1ccc(OC(F)(F)F)cc1)c1ccc(C#N)cc1 | cell-free assay |  | competition with immobilised ligand | 1 µM | remaining binding | 95% |
| CC(C)(C)c1cc(C=C(C#N)C#N)cc(Br)c1O | enzyme activity | inhibitor |  | 0.5 µM | remaining activity | 96% |
| Cn1cc(-c2cccc(N3CCc4c(sc5c4CC(C)(C)C5)C3=O)c2CO)cc(Nc2ccncn2)c1=O | enzyme activity | inhibitor |  | 1 µM | inhibition | 3% |
| O=c1[nH]c2ccccc2n1C1CCN(Cc2ccc(-c3[nH]c4cc5ncnc5cc4nc3-c3ccccc3)cc2)CC1 | cell-free assay |  |  | 0.5 µM | remaining signal | 97.7% |
| COc1ncccc1-c1cnn2ccc(N3CCN(C(=O)OC(C)C)CC3)nc12 | binding |  | competition with immobilised ligand | 1 µM | remaining binding | 83% |
